Here are results for 9 compounds from ChEMBL document CHEMBL4602714, “Strategic Incorporation of Polarity in Heme-Displacing Inhibitors of Indoleamine-2,3-dioxygenase-1 (IDO1)” (ACS Med Chem Lett, 2020).

A short description of data set [1]: Unbound intrinsic clearance in rat hepatocytes incubated for 120 mins by LC-MS/MS analysis. Format: ADME, cell-based, Hepatocyte. The note with it: 2 h.
Data set [2] can be described thus: MRT in Wistar Han rat at 0.05 mg/kg, iv administered using cassette dosing by LC-MS/MS analysis. Type of data set: ADME, organism-based. To be noted: in vivo. The essentials: (§1)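 Rat cassette PK: single IV dose of 0.05 mg/kg at 1 mL/kg, vehicle DMSO/PEG400/H2O 20/60/20, animals fasted. Reported values are the geometric mean of n = 2 or more.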
Data set [3] in a line: Unbound intrinsic clearance in human hepatocytes incubated for 120 mins by LC-MS/MS analysis. Type of data set: ADME, cell-based, Hepatocyte. The note with it: 2 h.
A short description of data set [4]: Intrinsic clearance in Wistar Han rat at 0.5 mg/kg, iv or 1 mg/kg, po by LC-MS/MS analysis. The note with it: in vivo. Type of data set: ADME, organism-based. The essentials: (§2)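 Rat 2 × 2 PK: IV arm at 0.5 mg/kg (1 mL/kg) and PO arm at 1 mg/kg (2 mL/kg), both in DMSO/PEG400/H2O 20/60/20. Reported values are the geometric mean of n = 2 or more.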
Data set [5] can be described thus: MRT in Wistar Han rat at 0.5 mg/kg, iv or 1 mg/kg, po by LC-MS/MS analysis. Type of data set: ADME, organism-based. The note with it: in vivo. Put shortly: as §2
Data set [6] can be described thus: Unbound volume of distribution in Wistar Han rat at 0.5 mg/kg, iv or 1 mg/kg, po by LC-MS/MS analysis. Format: ADME, organism-based. To be noted: in vivo. Put shortly: as §2
Data set [7] in a line: Unbound clearance in Wistar Han rat at 0.05 mg/kg, iv administered using cassette dosing by LC-MS/MS analysis. Format: ADME, organism-based. To be noted: in vivo. Put shortly:
as §1

Data set [8] in a line: Volume of distribution in Wistar Han rat at 0.05 mg/kg, iv administered using cassette dosing by LC-MS/MS analysis. Type of data set: ADME, organism-based. The note with it: in vivo. Put shortly: as §1
Data set [9] in a line: Drug metabolism in rat liver microsomes assessed as oxidation of n-propyl group at 30 uM incubated up to 45 mins in presence of NADPH by MetID based LC/MS analysis. Type of data set: ADME, Microsome. The note with it: 0.75 h.
A short description of data set [10]: Drug metabolism in human hepatocytes assessed as oxidation of n-propyl group with aryl amide bond cleavage at 30 uM incubated up to 90 mins in presence of NADPH by MetID based LC/MS analysis. Type of data set: ADME, cell-based, Hepatocyte. To be noted: 1.5 h.
A short description of data set [11]: Drug metabolism in human liver microsomes assessed as oxidation of n-propyl group at 30 uM incubated up to 45 mins in presence of NADPH by MetID based LC/MS analysis. Format: ADME, Microsome. The note with it: 0.75 h. (In general: Microsomes from liver hold many membrane-bound enzymes, among them those of drug oxidation.)
Data set [12] is described as follows: Unbound volume of distribution in Wistar Han rat at 0.05 mg/kg, iv administered using cassette dosing by LC-MS/MS analysis. Format: ADME, organism-based. To be noted: in vivo. Put shortly:
as §1

Data set [13] is described as follows: Clearance in Wistar Han rat at 0.05 mg/kg, iv administered using cassette dosing by LC-MS/MS analysis. Format: ADME, organism-based. To be noted: in vivo. Put shortly: as §1
The nature of data set [14]: Intrinsic clearance in Wistar Han rat at 0.05 mg/kg, iv administered using cassette dosing by LC-MS/MS analysis. Type of data set: ADME, organism-based. To be noted: in vivo. The essentials: as §1

Usually MRT stands for the average time that molecules of a dose stay in the body. In the case of `O=C(Nc1ccc(C2(C(=O)Nc3ccc(F)cc3)COC2)nc1)c1cccc(Cl)c1`, the CL free in data set [1] is below 84 mL/min/kg; in [3], below 44 mL/min/kg. Besides, the MRT in [2] is 3.2 h.

`O=C(Nc1ccc(C2(C(=O)Nc3ccc(Cl)nc3)CCC2)cc1)c1cccc(Cl)c1`: the CL free worked out at 500 mL/min/kg in [1] and 1900 mL/min/kg in data set [3].

As to `O=C(Nc1ccc(C2(C(=O)Nc3ccc(F)cc3)CCC2)cn1)c1cccc(Cl)c1`, the CL free in data set [1] stood at 830 mL/min/kg; in data set [3] it was 1300 mL/min/kg. Also, the CL in data set [4] is 4500 mL/min/kg. Further, the mean residence time MRT in data set [5] amounted to 5 h. Moreover, in data set [6], the Vdu was found to be 2200 L/kg.

For orientation: Vd means a proportionality between amount in the body and measured concentration, not a real space. Read a low Vd as little distribution into tissue. As a reminder, the clearance is a measure of how efficiently the substance is removed, as volume per time. Low values mean a low capacity for elimination, high ones a high capacity for elimination. For `CCCNC(=O)C1(c2ccc(NC(=O)c3cccc(Cl)c3)cc2)CCC1`, the CL free worked out at 7200 mL/min/kg in data set [1], 4100 mL/min/kg in data set [7] and 870 mL/min/kg in data set [3]. The compound further gave an MRT in [2] of 0.7 h. Also, in data set [8], the Vd was found to be 4.9 L/kg. The Drug metabolism entry in [9], in data set [10] and in [11] was “Metabolite_Detected” each time. Moreover, in [12], the Vdu came out at 180 L/kg. The compound also displayed a clearance in [13] of 110 mL/min/kg.

For `CCCNC(=O)C1(c2ccc(NC(=O)c3ccc(F)c(C)c3)cc2)CCC1`, the CL free came out at 6200 mL/min/kg in data set [1] and 560 mL/min/kg in data set [3].

Take `O=C(Nc1ccc(C2(C(=O)Nc3ccc(F)cc3)CCC2)cc1)c1cccc(Cl)c1`: the CL free in [1] and in [3] was 2000 mL/min/kg in each case. In [2], this compound came in with an MRT of 4.3 h. The compound further showed a Vdu in data set [12] of 1100 L/kg. Besides, in data set [14], the CL was 6000 mL/min/kg.

On to `O=C(Nc1ccc([C@]2(C(=O)Nc3ccc(F)cc3)C[C@@H](O)C2)cc1)c1cccc(Cl)c1`, for which the CL free in data set [1] was below 280 mL/min/kg; in [3], 350 mL/min/kg. For the same compound, the MRT in data set [2] is 3.2 h. In data set [12], this compound showed a Vdu of 99 L/kg. This compound also displayed a CL in data set [14] of 590 mL/min/kg.

On to `O=C(Nc1ccc(C2(C(=O)Nc3ccc(F)cc3)COC2)cc1)c1cccc(Cl)c1`, for which the results for the CL free in data set [1] and in data set [3] were 250 mL/min/kg and 420 mL/min/kg, respectively. In data set [2], the MRT worked out at 4.8 h. The compound further yielded a Vdu in [12] of 420 L/kg. Further, the CL in data set [14] came to 1600 mL/min/kg.

For `O=C(Nc1ccc(C2(C(=O)NC3CCOCC3)CCC2)cc1)c1cccc(Cl)c1`, the CL free is 1700 mL/min/kg in data set [1] and 390 mL/min/kg in data set [3].
